Reference: ChEMBL document CHEMBL4819068, “Novel potent bifunctional carboxylesterase inhibitors based on a polyfluoroalkyl-2-imino-1,3-dione scaffold” (Eur J Med Chem, 2021)
Activity calls are given as the source filed them. The calls are words filed in the database; no cut-off is given here.

How the values were obtained:
Liver carboxylesterase [1] = biological target: T1, Liver carboxylesterase (Sus scrofa, UniProt Q29550); assay: Inhibition of porcine liver carboxylesterase using 4-NPA as substrate preincubated for 10 mins followed by substrate addition by spectrophotometric analysis; type: tissue-based
T1 sequence (Q29550 whole entry): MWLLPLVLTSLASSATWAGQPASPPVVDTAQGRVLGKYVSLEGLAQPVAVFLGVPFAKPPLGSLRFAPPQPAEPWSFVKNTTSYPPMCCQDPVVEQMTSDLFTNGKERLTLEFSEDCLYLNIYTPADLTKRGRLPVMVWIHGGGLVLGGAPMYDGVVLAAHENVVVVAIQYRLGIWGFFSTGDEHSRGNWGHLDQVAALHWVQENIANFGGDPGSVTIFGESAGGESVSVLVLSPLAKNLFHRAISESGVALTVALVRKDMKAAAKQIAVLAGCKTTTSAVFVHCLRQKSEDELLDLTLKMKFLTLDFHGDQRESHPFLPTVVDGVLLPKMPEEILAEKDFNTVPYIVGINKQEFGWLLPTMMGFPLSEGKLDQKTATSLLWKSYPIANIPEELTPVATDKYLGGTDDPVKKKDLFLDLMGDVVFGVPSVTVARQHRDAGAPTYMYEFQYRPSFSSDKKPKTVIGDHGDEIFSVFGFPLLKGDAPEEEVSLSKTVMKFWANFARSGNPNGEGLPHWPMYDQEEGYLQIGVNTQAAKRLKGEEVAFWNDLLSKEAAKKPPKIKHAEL
Procedure, shortened: (§1)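 Porcine liver CES, 0.02 unit/mL, in 0.1 M K/Na phosphate pH 8.0, 25 °C; compound in DMSO (2% v/v final) preincubated 10 min, then 1 mM 4-nitrophenyl acetate; 4-nitrophenol read at 405 nm, enzyme-free blanks. Screening at 20 μM in three separate experiments; IC50 from eight concentrations between 10^-12 and 10^-4 M, residual activity relative to inhibitor-free control.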

Acetylcholinesterase [2] = biological target: T2, Acetylcholinesterase (Homo sapiens, UniProt P22303); assay: Inhibition of human erythrocyte AChE at 20 uM using acetylthiocholine iodide as substrate preincubated for 10 mins followed by substrate addition by Ellman's method relative to control
T2 sequence (P22303 whole entry): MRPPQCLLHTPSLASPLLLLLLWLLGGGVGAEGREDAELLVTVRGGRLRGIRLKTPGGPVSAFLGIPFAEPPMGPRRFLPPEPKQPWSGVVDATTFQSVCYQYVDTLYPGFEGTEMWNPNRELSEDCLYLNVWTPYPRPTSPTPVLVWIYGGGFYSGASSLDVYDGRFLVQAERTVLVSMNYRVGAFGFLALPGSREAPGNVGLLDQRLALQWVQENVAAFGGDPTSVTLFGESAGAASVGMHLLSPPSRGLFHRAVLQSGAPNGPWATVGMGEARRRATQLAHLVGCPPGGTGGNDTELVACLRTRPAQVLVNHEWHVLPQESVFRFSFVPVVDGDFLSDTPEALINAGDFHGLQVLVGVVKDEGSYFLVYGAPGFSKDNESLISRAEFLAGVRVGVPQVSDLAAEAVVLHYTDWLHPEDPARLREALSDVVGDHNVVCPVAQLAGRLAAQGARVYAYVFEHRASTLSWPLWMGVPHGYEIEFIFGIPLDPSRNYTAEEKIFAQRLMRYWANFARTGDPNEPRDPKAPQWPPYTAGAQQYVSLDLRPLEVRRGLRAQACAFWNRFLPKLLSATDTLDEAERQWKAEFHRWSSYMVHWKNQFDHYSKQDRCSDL
Procedure, shortened: (§2)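 Single-point screen at 20 μM in 0.1 M K/Na phosphate pH 7.5, 25 °C; 0.02 unit/mL enzyme, 1 mM ATCh (AChE) or BTCh (BChE), 0.33 mM DTNB; 2% DMSO final; 10 min preincubation then substrate; activity relative to inhibitor-free control; three separate experiments.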

[3] = biological target: Cholinesterase (Equus caballus) (UniProt P81908); assay: Inhibition of equine serum BuChE at 20 uM using […] as substrate preincubated for 10 mins followed by substrate addition by Ellman's method relative to control; procedure, shortened: as §2
Chain of Cholinesterase (Equus caballus) (P81908 whole entry): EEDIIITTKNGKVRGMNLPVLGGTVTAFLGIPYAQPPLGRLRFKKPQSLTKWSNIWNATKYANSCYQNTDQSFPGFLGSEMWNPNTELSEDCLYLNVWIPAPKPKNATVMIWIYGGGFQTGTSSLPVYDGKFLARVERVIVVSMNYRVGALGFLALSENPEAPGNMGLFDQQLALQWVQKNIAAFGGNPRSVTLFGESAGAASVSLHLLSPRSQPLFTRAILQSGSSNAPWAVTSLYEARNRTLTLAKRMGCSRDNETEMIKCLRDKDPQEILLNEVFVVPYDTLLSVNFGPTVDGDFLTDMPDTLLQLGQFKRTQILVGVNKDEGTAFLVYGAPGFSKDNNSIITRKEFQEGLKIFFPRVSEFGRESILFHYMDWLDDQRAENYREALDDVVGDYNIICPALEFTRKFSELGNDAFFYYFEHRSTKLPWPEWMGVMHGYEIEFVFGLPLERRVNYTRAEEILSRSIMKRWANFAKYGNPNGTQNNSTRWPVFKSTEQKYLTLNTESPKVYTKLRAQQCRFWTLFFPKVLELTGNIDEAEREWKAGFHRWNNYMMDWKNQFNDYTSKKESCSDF

[4] = Antioxidant activity assessed as trolox equivalent of ABTS radical cation scavenging activity incubated for 24 hrs by UV-Vis spectrophotometric analysis; type: functional
[5] = Antioxidant activity assessed as decrease in ABTS radical cation scavenging activity incubated for 24 hrs by UV-Vis spectrophotometric analysis; type: functional
Acetylcholinesterase [6] = biological target: T2, Acetylcholinesterase; assay: Inhibition of human erythrocyte AChE using acetylthiocholine iodide as substrate preincubated for 10 mins followed by substrate addition by Ellman's method
Cholinesterase [7] = biological target: T3, Cholinesterase (Equus caballus, UniProt P81908); assay: Inhibition of equine serum BuChE using […] as substrate preincubated for 10 mins followed by substrate addition by Ellman's method
T3 sequence (P81908 whole entry): as above

Liver carboxylesterase 1 = biological target: T4, Liver carboxylesterase 1 (Homo sapiens, UniProt P23141); assay: Inhibition of human recombinant CES1 expressed in baculovirus infected BTI insect cells using 4-NPA as substrate by spectrophotometric analysis
T4 sequence (P23141 whole entry): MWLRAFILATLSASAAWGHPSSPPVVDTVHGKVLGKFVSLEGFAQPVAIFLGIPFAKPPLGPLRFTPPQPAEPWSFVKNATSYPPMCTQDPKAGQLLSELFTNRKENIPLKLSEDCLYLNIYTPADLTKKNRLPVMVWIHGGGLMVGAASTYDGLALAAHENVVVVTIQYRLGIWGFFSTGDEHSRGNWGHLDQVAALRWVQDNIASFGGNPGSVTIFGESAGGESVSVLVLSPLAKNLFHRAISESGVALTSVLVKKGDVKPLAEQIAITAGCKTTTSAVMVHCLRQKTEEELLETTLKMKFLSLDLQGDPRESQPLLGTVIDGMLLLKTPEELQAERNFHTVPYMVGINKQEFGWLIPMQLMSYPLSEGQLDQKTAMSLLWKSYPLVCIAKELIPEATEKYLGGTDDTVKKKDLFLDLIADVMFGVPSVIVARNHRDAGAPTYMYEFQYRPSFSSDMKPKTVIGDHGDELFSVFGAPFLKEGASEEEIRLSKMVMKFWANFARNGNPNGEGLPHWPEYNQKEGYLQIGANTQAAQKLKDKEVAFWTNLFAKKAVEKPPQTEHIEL
Procedure, shortened: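 Recombinant hCES1 (baculovirus/BTI insect cells), 0.02 unit/mL, in 0.1 M K/Na phosphate pH 7.4, 25 °C; compound (DMSO, 2% v/v final) preincubated 10 min, then 1 mM 4-nitrophenyl acetate added; 4-nitrophenol release read at 405 nm against enzyme-free blank. IC50 from eight concentrations (10^-12–10^-4 M) relative to inhibitor-free control.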

[8] = Cytotoxicity against human FetMSC cells assessed as reduction in cell viability after 72 hrs by MTT assay; type: cell-based
Procedure, shortened: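 Human fetal MSC (bone-marrow fibroblast-like, nonimmortalized; ≤10–15 passages) grown in F12/DMEM with 10% FBS, 3 mM L-glutamine, penicillin/streptomycin. Seeded at 6×10^3 cells/well; after 24 h, medium replaced with compound at 100, 250, 500 μM for 72 h; controls 0.1% DMSO. MTT 0.5 mg/ml for 4 h, formazan dissolved in DMSO, read at 570 nm; control = 100%.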

[9] = Acute toxicity in ip dosed CD-1 mouse observed for 14 days; type: organism-based; conditions: in vivo, time 14 day
Procedure, shortened: (§3)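 CD-1 mice given compound intraperitoneally in 2% (w/v) starch mucilage, three animals per dose group; lethality observed over 14 days; procedure based on OECD recommendations.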

[10] = Acute toxicity in CD-1 mouse assessed as effect on mouse death at 600 mg/kg, ip measured after 14 days; type: organism-based; conditions: in vivo, 336 h, time 14 day; procedure, shortened: as §3
Liver carboxylesterase [11] = biological target: T1, Liver carboxylesterase; assay: Competitive inhibition of porcine liver carboxylesterase by double reciprocal Lineweaver-Burk plot analysis; type: tissue-based
Procedure, shortened: (§4)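 Porcine liver CES residual activity measured with 3 increasing inhibitor concentrations and 5–6 decreasing 4-nitrophenyl acetate concentrations after 10 min preincubation at 25 °C; parallel inhibitor-free controls. Initial velocities plotted as Lineweaver–Burk double-reciprocal plots to derive mechanism and steady-state inhibition constants; each experiment in triplicate.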

Liver carboxylesterase [12] = biological target: T1, Liver carboxylesterase; assay: Non-competitive inhibition of porcine liver carboxylesterase by double reciprocal Lineweaver-Burk plot analysis; type: tissue-based; conditions: pig; procedure, shortened: as §4
Acetylcholinesterase [13] = biological target: T2, Acetylcholinesterase; assay: Competitive inhibition of human erythrocyte AChE by double reciprocal Lineweaver-Burk plot analysis
Procedure, shortened: (§5)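 Residual activity measured with 3 increasing inhibitor concentrations and 5–6 decreasing substrate concentrations (ATCh for AChE, BTCh for BChE), DTNB read-out, 0.1 M K/Na phosphate pH 7.5, 25 °C; 10 min enzyme–inhibitor preincubation before substrate; no-inhibitor parallel control; triplicate; mechanism from Lineweaver-Burk plots.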

Acetylcholinesterase [14] = biological target: T2, Acetylcholinesterase; assay: Non-competitive inhibition of human erythrocyte AChE by double reciprocal Lineweaver-Burk plot analysis; procedure, shortened: as §5
Cholinesterase [15] = biological target: T3, Cholinesterase; assay: Competitive inhibition of equine serum BuChE by double reciprocal Lineweaver-Burk plot analysis; procedure, shortened: as §5
[16] = biological target: Cholinesterase (Equus caballus) (UniProt P81908); assay: Non-competitive inhibition of equine serum BuChE by double reciprocal Lineweaver-Burk plot analysis; procedure, shortened: as §5
Liver carboxylesterase [17] = biological target: T1, Liver carboxylesterase; assay: Inhibition of porcine liver carboxylesterase at 20 uM using 4-NPA as substrate preincubated for 10 mins followed by substrate addition by spectrophotometric analysis relative to control; type: tissue-based; conditions: pig, probe 4-NPA; procedure, shortened: as §1

Compound	IC50 (Liver carboxylesterase [1])	inhibition (Acetylcholinesterase [2])	inhibition [3]	Activity [4]	IC50 [5]	IC50 (Acetylcholinesterase [6])	IC50 (Cholinesterase [7])	IC50 (Liver carboxylesterase 1)	other results
CCOC(=O)/C(=N\Nc1ccc(C)cc1)C(=O)C(F)(F)C(F)(F)C(F)(F)C(F)(F)F	0.0893 µM	17.2%	4%	0.26	66.6 µM	–	–	–	–
CCOC(=O)/C(=N\Nc1ccccc1)C(=O)C(F)(F)F	0.00614 µM	–	–	0.8	26.7 µM	3.22 µM	8.42 µM	0.0061 µM	IC50 [8]: > 500 µM; LD50 at 336 h [9]: 600 mg/kg; Activity [10]: Non-Toxic
O=C1O[C@H]([C@@H](O)CO)C(O)=C1O [ASCORBIC ACID]	–	–	–	0.98	21.6 µM	–	–	–	–
COC(=O)/C(=N\Nc1ccc(OC)cc1)C(=O)C(F)(F)F	0.0467 µM	–	–	0.97	22.5 µM	30.3 µM	49.6 µM	0.0213 µM	–
COC(=O)/C(=N\Nc1ccc(OC)cc1)C(=O)C(F)(F)C(F)(F)C(F)(F)F	0.103 µM	7.1%	21.2%	0.4	50.3 µM	–	–	0.111 µM	–
Cc1ccc(N/N=C(\C(=O)c2ccccc2)C(=O)C(F)(F)F)cc1	5.54 µM	9.1%	19.4%	1.7	12.8 µM	–	–	–	–
CCOC(=O)/C(=N\Nc1ccc(C)cc1)C(=O)C(F)F	3.23 µM	18.2%	12.4%	0.37	53.3 µM	–	–	–	–
CC(=O)/C(=N\Nc1ccc(C)cc1)C(=O)C(F)(F)F	56.6 µM	11%	13.4%	1.33	15.6 µM	–	–	–	–
COC(=O)/C(=N\Nc1ccccc1[N+](=O)[O-])C(=O)C(F)(F)F	0.00765 µM	–	–	0.03	–	20.9 µM	45.1 µM	0.102 µM	IC50 [8]: > 500 µM; LD50 at 336 h [9]: 300 mg/kg
COC(=O)/C(=N\Nc1ccccc1)C(=O)C(F)(F)F	0.0555 µM	–	–	0.78	26.6 µM	20.1 µM	14.5 µM	0.0115 µM	–
Oc1ccccc1O [CATECHOL]	–	–	–	1.2	16.4 µM	–	–	–	–
COC(=O)/C(=N\Nc1ccc(C)cc1)C(=O)C(F)(F)F	0.0278 µM	–	–	0.98	21.2 µM	28.3 µM	33 µM	0.0163 µM	Ki (Liver carboxylesterase [11]): 0.014 µM; alphaKi (Liver carboxylesterase [12]): 82.2 nM; Ki (Acetylcholinesterase [13]): 10.1 µM; alphaKi (Acetylcholinesterase [14]): 139 µM; Ki (Cholinesterase [15]): 29.2 µM; alphaKi [16]: 72.7 µM
CCOC(=O)/C(=N\Nc1ccc(Br)cc1)C(=O)C(F)(F)F	0.00514 µM	–	–	0.53	36.3 µM	1.36 µM	2.02 µM	0.0153 µM	IC50 [8]: > 500 µM; LD50 at 336 h [9]: 300 mg/kg
CCOC(=O)/C(=N\Nc1ccc(OC)cc1)C(=O)C(F)(F)F	0.0131 µM	–	24.3%	1	19.3 µM	4.62 µM	–	0.00429 µM	–
CCOC(=O)/C(=N\Nc1ccc(C)cc1)C(=O)C(F)(F)C(F)(F)F	0.164 µM	11.5%	–	0.36	55.2 µM	–	31.1 µM	0.0474 µM	–
CCOC(=O)/C(=N\Nc1ccccc1[N+](=O)[O-])C(=O)C(F)(F)F	0.00495 µM	–	–	0.04	–	0.759 µM	8.06 µM	0.0241 µM	IC50 [8]: > 500 µM; LD50 at 336 h [9]: 300 mg/kg
CCOC(=O)/C(=N\Nc1ccc(C(=O)OCC)cc1)C(=O)C(F)(F)F	0.0471 µM	–	–	0.1	193 µM	3.79 µM	19.6 µM	–	–
CCOC(=O)/C(=N\Nc1ccccc1C(=O)OCC)C(=O)C(F)(F)F	0.0416 µM	–	–	0.04	–	0.481 µM	0.122 µM	–	–
Cc1c(C)c2c(c(C)c1O)CCC(C)(C(=O)O)O2 (stereo unspecified) [TROLOX]	–	–	–	1	20.4 µM	–	–	–	–
CCOC(=O)/C(=N\Nc1ccc(C)cc1)C(C)=O	–	6.8%	inactive	0.38	52.4 µM	–	–	–	inhibition at 20 µM (Liver carboxylesterase [17]): 12.1%
O=[N+]([O-])c1ccc(OP(=O)(O)Oc2ccc([N+](=O)[O-])cc2)cc1	–	inactive	inactive	–	–	–	–	–	–
CCOC(=O)/C(=N\Nc1ccc(C)cc1)C(=O)C(F)(F)C(F)(F)C(F)(F)F	0.102 µM	23.6%	–	0.3	62.3 µM	–	42.1 µM	–	–
COC(=O)/C(=N\Nc1ccc(C)cc1)C(=O)C(F)F	1.57 µM	5.8%	2.3%	0.38	52.6 µM	–	–	–	IC50 [8]: > 500 µM
CCOC(=O)/C(=N\Nc1ccc(F)cc1)C(=O)C(F)(F)F	0.00716 µM	–	–	0.6	35.3 µM	2.67 µM	11.3 µM	0.0223 µM	IC50 [8]: > 500 µM
CCOC(=O)/C(=N\Nc1cccc(C)c1)C(=O)C(F)(F)F	0.00727 µM	–	–	0.85	25.4 µM	30.4 µM	38.1 µM	0.00517 µM	IC50 [8]: > 500 µM; LD50 at 336 h [9]: 300 mg/kg
